Only some compounds are listed: those with a hit (about 3.4% of all), similar ones and a draw of the others.
RanGTP-Imp inh – inhibitors of RanGTP-importin-beta interaction, primary screen, biochemical, FRET, CFP-Ran, YFP-importin-beta, homogeneous; Ran GTPase (GTP-bound) - importin-beta complex; cell-free CFP-Ran/YFP-importin-beta FRET ratio; inhibition, % (no concentration beside the values); 300,000 compounds, 1.1% hits;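 active = more than half of the replicate wells show a fall in the fluorescence ratio signal beyond about 16%, limit read from the data, passing the limit was not always enough; inconclusive = exactly half of the replicate wells pass the set limit; inactive = fewer than half of replicates pass the limit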;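 note: 0% = DMSO wells and 100% = Ran loaded with GDP instead of GTP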
Runt-CBFb FRET – inhibitors of RUNX1 Runt–CBFb binding, primary screen, biochemical, FRET, Cerulean-Runt, Venus-CBFb, uHTS; Runt-related transcription factor 1 (Homo sapiens) + Core-binding factor subunit beta …; Cerulean-Runt/Venus-CBFb FRET ratio 530/480, 1 h; inhibition, % at 20 µM; 220,000 compounds, 0.46% hits; AID 1496, 2009;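 active = inhibition over about 50% at 20 µM in the single-dose screen, limit read from the data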;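 note: 0% = DMSO wells and 100% = excess unlabeled CBFb competitor control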
Target sequence (Q01196 whole entry, looked up): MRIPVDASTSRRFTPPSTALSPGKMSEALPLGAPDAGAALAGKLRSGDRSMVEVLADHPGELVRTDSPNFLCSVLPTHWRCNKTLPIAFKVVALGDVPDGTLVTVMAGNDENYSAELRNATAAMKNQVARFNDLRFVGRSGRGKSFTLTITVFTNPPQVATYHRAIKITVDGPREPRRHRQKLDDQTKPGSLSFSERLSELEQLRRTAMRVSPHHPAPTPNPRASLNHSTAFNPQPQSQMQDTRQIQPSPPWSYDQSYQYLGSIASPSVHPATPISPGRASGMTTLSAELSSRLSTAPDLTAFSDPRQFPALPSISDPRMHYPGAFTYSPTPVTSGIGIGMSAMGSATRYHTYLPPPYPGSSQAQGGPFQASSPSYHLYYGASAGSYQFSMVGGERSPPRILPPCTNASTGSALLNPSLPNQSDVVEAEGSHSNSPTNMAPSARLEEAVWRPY
Target sequence (Q13951 whole entry, looked up): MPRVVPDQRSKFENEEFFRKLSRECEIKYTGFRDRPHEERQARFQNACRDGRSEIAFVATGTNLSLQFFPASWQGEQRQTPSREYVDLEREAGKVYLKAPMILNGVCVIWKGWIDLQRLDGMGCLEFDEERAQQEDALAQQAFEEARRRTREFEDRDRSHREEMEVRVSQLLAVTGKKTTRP
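System: Cerulean-labeled Runt domain protein | Quantity: 100 nM of each labeled protein | Schedule: 1 h compound exposure, room temperature | Detection: Fluorescence energy transfer, 422 nm excitation, 530/480 nm emission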
Efa HMGR inh – inhibitors of E. faecalis class II HMGR, primary screen, biochemical, Enterococcus faecalis | HMG-CoA reductase (Enterococcus faecalis, mvaE) | purified E. faecalis HMGR, NADPH absorbance 340 nm kinetic | inhibition, % at 10 µM | 190,000 compounds, 0.41% hits | AID 1066, 2008;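 active = inhibition above a set limit, the median over all tested compounds plus 3 SD, cut at about 9.5% in these data; inconclusive = no clear call, values can overlap the other calls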;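 note: enzyme runs in reverse so mevalonate oxidation gives rising NADPH absorbance; 0% = complete reaction with DMSO and 100% = background rate lacking mevalonate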
Runt-SMMHC FRET – inhibitors of RUNX1 Runt–CBFb-SMMHC binding, primary screen, biochemical, FRET, Cerulean-Runt, Venus-CBFb-SMMHC, uHTS; Runt-related transcription factor 1 (Homo sapiens) + Core-binding factor subunit beta …; Cerulean-Runt/Venus-CBFb-SMMHC FRET ratio 530/480, 1 h; 220,000 compounds, 0.74% hits; inhibition, % at 20 µM;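 active = mean inhibition across duplicate retests at 20 µM reaching about 50%, limit read from the data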;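 note: 0% = DMSO wells and 100% = wells with excess untagged CBFb-SMMHC; inhibitors lower the FRET ratio by blocking Runt binding to CBFb-SMMHC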
PHOSPHO1 inh – PubChem AID 1565; Phosphoethanolamine/phosphocholine phosphatase (Homo sapiens), Q8TCT1; recombinant PHOSPHO1, absorbance phosphatase assay; inhibition, % at 13.3 µM; 290,000 compounds, 1.1% hits; in the data active = inhibition above about 60%
Wee1 stabilizer – Wee1 degradation inhibitors, primary screen, cell-based, HeLa, Wee1K328M-luciferase, luminescence | Wee1-like protein kinase (Homo sapiens), P30291 | HeLa Luc-Wee1K328M stability; 100% = proteasome inhibitor MG132 effect | reporter increase, % at 5 µM | 220,000 compounds, 1.2% hits | AID 1321, 2008;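 active = activation above the mean of all tested compounds plus 3 SD, set per screening run, cut at about 8.8% in these data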;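 note: cells exposed to compound for 20 h before luminescence read; 0% = DMSO alone and 100% = MG132 at 30 µM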
Wee1 degr conf – Wee1 degradation inhibitors, confirmation, cell-based, HeLa, Wee1K328M-luciferase, luminescence, triplicate. shares compounds with Wee1 stabilizer. HeLa Luc-Wee1K328M degradation; vehicle 0%, proteasome-blocked wells 100%. activation, % at 5 µM. 1,100 compounds, 4% hits. AID 1410, 2008; in the data active = activation above about 8.9%
Starred values were filed as active, the others as inactive; ? = inconclusive; . = no result shown.

SMILES	RanGTP-Imp inh	Runt-CBFb FRET	Efa HMGR inh	Runt-SMMHC FRET	PHOSPHO1 inh	Wee1 stabilizer	Wee1 degr conf
O=C(CCCOc1ccc(Cl)cc1Cl)NCCCn1ccnc1	-0.1	1.6	-4.2	1.5	41.2	-2.8	.
O=S(=O)(c1ccccc1)N1CCN(C/C=C/c2ccccc2)CC1	-0.2	.	.	.	23.8	.	.
CC(=O)c1cc2c(cc1NC(=O)Nc1cccc(Cl)c1)OCCO2	?	19.2	1.8	62.0*	-0.6	2.6	.
Cc1ccccc1NC(=O)CN1C(=O)S/C(=C\c2cccn2-c2cccc(C(=O)O)c2)C1=O	2.6	3.8	-2.3	1.8	46.3	0.1	.
Cc1ccc2nc(N(CCCN(C)C)C(=O)c3cc4ccccc4oc3=O)sc2c1	1.6	-2.7	5.7	-2.1	-6.2	15.3*	-1.7
C=CCn1c(=N)c(C(=O)OCC)cc2c(=O)n3cc(C)ccc3nc21	.	11.7	.	38.3	-3.5	.	.
Clc1cccc(-c2cc3nc4c(c(N5CCNCC5)n3n2)CCCC4)c1	.	0.7	5.2	1.4	-3.3	12.2*	-1.3
O=c1cc(NCc2ccccc2)nc2ccccn12	3.3	-2.3	1.0	-1.0	27.5	11.7*	-0.1
O=C(NC(=S)NNC(=O)c1cccs1)c1ccccc1	0.3	.	.	.	-117.2	.	.
CCN(C(=O)CSc1nnc(C)n1Cc1ccccc1)C1CCS(=O)(=O)C1 (centres undefined)	?	5.2	-2.0	-4.8	-8.2	13.0*	0.4
O=C(NCc1ccccc1)C1CCC(CNS(=O)(=O)c2cccs2)CC1 (centres undefined)	5.4	.	.	.	-10.0	.	.
O=S(=O)(c1cccc2nonc12)N1CCCCC1	2.2	.	.	.	13.7	.	.
Cn1c(=O)[nH]c(=O)c2c1nc(Br)n2CCSc1ncccn1	4.2	.	0.1	1.1	-3.0	4.0	.
COC(=O)c1c(NC(NC(C)=O)C(Cl)(Cl)Cl)sc2c1CCCC2 (centres undefined)	3.3	3.4	-0.7	-0.4	1.6	13.9*	3.8
COc1ccccc1NC(=O)C1=C(C)NC(=O)NC1c1ccccc1[N+](=O)[O-] (centres undefined)	0.3	-2.2	10.6*	-44.6	-5.9	-2.5	.
O=Cc1cc(-c2ccccc2)[nH]c1-c1ccccc1	1.3	.	.	.	19.3	.	.
Cc1ccc(S(=O)(=O)NNC(=O)c2ccc(F)cc2)cc1	?	.	.	.	44.0	.	.
COc1cc(NC(=O)COC(=O)CNC(=O)c2ccc(Cl)cc2)c(C)cc1[N+](=O)[O-]	6.3	-4.4	1.7	-1.4	-0.5	11.9*	-0.8
Cc1sc2nc3n(c(=O)c2c1C)CCCS3	?	0.2	1.9	-1.6	14.4	7.4	.
Cc1n[nH]c(=S)c2nn(-c3cccc(Cl)c3)c(C)c12	-39.2	1.4	0.1	1.7	-36.9	-3.4	.
COc1ccc2c(c1)c(=O)cc(-c1ccccc1)n2C	-0.2	-1.6	-1.9	-0.8	-3.5	11.0*	2.7
CN1CCN(c2cc(=O)n(C3CCCCC3)c(=O)[nH]2)CC1	10.4	0.7	2.6	3.2	6.3	2.5	.
CN(C)c1ccc(NC(=O)/C=C/c2ccccc2Cl)cc1	5.0	8.9	0.1	-6.2	-3.8	6.3	.
COc1ccccc1C(=O)N1CCN(c2nc3cc(C)c(C)cc3cc2C#N)CC1	0.7	14.6	-0.6	40.1	-10.8	-2.9	.
COc1ncnc2c1NC1=C(S2)C(=NCCC(=O)O)CC(C)(C)C1	-3.1	12.4	-1.8	24.7	51.9	-1.4	.
CCOC(=O)C1(Cc2cccc(OC)c2)CCCN(C(=O)c2cc(C)[nH]n2)C1 (centres undefined)	0.5	.	-7.0	.	12.5	-0.4	.
Cc1nnc(SCC(=O)NCc2ccc(F)cc2)[nH]c1=O	0.5	-0.5	-1.8	-2.3	35.9	11.1*	2.1

From PubChem BioAssay
